According to ChEMBL document CHEMBL3860044, “The Rational Design, Synthesis, and Antimicrobial Properties of Thiophene Derivatives That Inhibit Bacterial Histidine Kinases” (J Med Chem, 2016):
Converted amounts (≈) assume the structure as drawn. The source made the active and inactive calls. The rule behind the calls is not given here.

What was measured:
[1] = system: Bacillus subtilis; test: Inhibition of Bacillus subtilis cytoplasmic Walk CA domain (272 to 612 residues) autophosphorylation at 1 mM preincubated for 5 mins followed by [gamma-32P] ATP addition measured after 3 mins by SDS-PAGE based phosphor imaging method
How it was run: (§1)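 Screen used cytoplasmic WalK fragments. 2 µM kinase in Epps buffer pH 8.5 with 20 mM MgCl2, 0.1 mM EDTA and 5% glycerol. Compound at 1 mM final in 10% DMSO, added 5 min before ATP (1 mM final including [γ-32P]ATP). Stopped with SDS loading buffer, run on SDS-PAGE, read by phosphorimaging.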

[2] = system: Bacillus subtilis; test: Inhibition of Bacillus subtilis cytoplasmic Walk CA domain (204 to 612 residues) autophosphorylation at 1 mM preincubated for 5 mins followed by [gamma-32P] ATP addition measured after 3 mins by SDS-PAGE based phosphor imaging method; how it was run: as §1
[3] = Inhibition of Bacillus subtilis JH642 Hexa-his-tagged PhoR cytoplasmic domain (186 to 589 residues) autophosphorylation expressed in Escherichia coli BL21(DE3) preincubated for 5 mins followed by [gamma-32P] ATP addition measured after 8 to 60 mins by SDS-PAGE based phosphor imaging method; parameters: species or system Bacillus subtilis subsp. subtilis str. JH642
How it was run: (§2)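 His6-PhoR purified by Ni-NTA after IPTG induction (1 mM, 16 °C). For IC50: 0.5 µM kinase in Epps pH 8.5, MgCl2, EDTA, glycerol buffer; compound 0–800 µM (two-fold steps), DMSO held constant, 5 min before ATP at 2.5 µM final, cold:hot ratio 1:1. Stopped with SDS loading buffer after 60 min; SDS-PAGE, phosphorimaging, densitometry.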

[4] = Inhibition of Bacillus subtilis JH642 Hexa-his-tagged ResE cytoplasmic domain (203 to 589 residues) autophosphorylation expressed in Escherichia coli BL21(DE3) preincubated for 5 mins followed by [gamma-32P] ATP addition measured after 8 to 60 mins by SDS-PAGE based phosphor imaging method; parameters: species or system Bacillus subtilis subsp. subtilis str. JH642
How it was run: as §2, with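 “His6-ResE” for “His6-PhoR”, “1:10.” for “1:1.”, “8” for “60”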

[5] = Inhibition of Escherichia coli DNA gyrase supercoiling activity using relaxed pUC19 DNA as substrate after 30 mins by agarose gel electrophoresis
How it was run: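 E. coli gyrase (1 U) with 75 ng relaxed pUC19 in kit buffer with 2% DMSO. Compound at 6.25–800 µM final, ciprofloxacin as control. Incubated 30 min at 37 °C, stopped with loading dye, supercoiling read by agarose gel electrophoresis.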

[6] = system: Staphylococcus aureus; test: Antimicrobial activity against methicillin-resistant Staphylococcus aureus USA300 TCH1516 at 100 ug after 20 hrs by disk diffusion assay; assay type: functional; details: USA300_TCH1516
[7] = system: Staphylococcus aureus; test: Antimicrobial activity against methicillin-resistant Staphylococcus aureus USA300 TCH1516 at 20 ug after 20 hrs by disk diffusion assay; assay type: functional; details: USA300_TCH1516
[8] = Antimicrobial activity against Bacillus subtilis JH642 after 20 hrs by two fold serial broth dilution method; assay type: functional, Bacillus subtilis subsp. subtilis str. JH642
How it was run: (§3)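 Two-fold serial broth dilution per CLSI in LB, BHI or THB broth, (3–7) × 10⁵ cfu/mL per well, compound 0.5 to 128 µg/mL, 20 h at 37 °C. MIC is the lowest concentration with no growth. For MBC (>99.99% kill), 10 µL from wells without growth are spotted on agar and read the next day as spots with fewer than 5 colonies.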

[9] = system: Bacillus anthracis; test: Antimicrobial activity against Bacillus anthracis 34F2 after 20 hrs by two fold serial broth dilution method; assay type: functional; details: 34F2, 20 h; how it was run: as §3
[10] = system: Streptococcus agalactiae; test: Antimicrobial activity against Streptococcus agalactiae COH1 GBS after 20 hrs by two fold serial broth dilution method; assay type: functional
How it was run: (§4)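 2-fold serial broth dilution per CLSI in LB, BHI or THB; inoculum (3–7) × 10⁵ cfu/mL; compound 0.5 to 128 µg/mL; 20 h at 37 °C. MIC taken as lowest concentration with no visible growth. For MBC (>99.99% kill), 10 µL from wells without growth spotted on agar; read next day as spots with fewer than 5 colonies.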

[11] = Antimicrobial activity against Salmonella enterica 14028S after 20 hrs by two fold serial broth dilution method; assay type: functional; how it was run: as §3
[12] = system: Escherichia coli; test: Antimicrobial activity against Escherichia coli MG1655 after 20 hrs by two fold serial broth dilution method; assay type: functional; details: K-12 substr. MG1655, 20 h; how it was run: as §3
[13] = system: Bacillus anthracis; test: Bactericidal activity against Bacillus anthracis 34F2 after 20 hrs by two fold serial broth dilution method; assay type: functional; how it was run: as §3
[14] = system: Listeria monocytogenes; test: Bactericidal against Listeria monocytogenes 10403S after 20 hrs by two fold serial broth dilution method; assay type: functional; how it was run: as §4
[15] = system: Enterococcus faecalis; test: Bactericidal activity against Enterococcus faecalis V583 after 20 hrs by two fold serial broth dilution method; assay type: functional; how it was run: as §4
[16] = system: Escherichia coli; test: Bactericidal activity against Escherichia coli MG1655 after 20 hrs by two fold serial broth dilution method; assay type: functional, K-12 substr. MG1655; how it was run: as §3
[17] = system: Bacillus subtilis subsp. subtilis str. JH642; test: Bactericidal activity against Bacillus subtilis JH642 assessed as clearing of bacterial culture at 50 ug/ml upto 9 hrs; assay type: functional
How it was run: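 B. subtilis JH642 grown overnight in LB, diluted into 20 mL LB at OD600 0.05, grown at 37 °C. Compound added at OD600 0.5–0.6. OD600 followed before and after addition over several hours. Vancomycin served as bactericidal control and chloramphenicol as bacteriostatic control.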

[18] = system: Escherichia coli; test: Inhibition of histidine kinase in amoxicillin-resistant Escherichia coli isolate G28 harboring beta-lactamase assessed as adjuvant activity for restoration of amoxicillin induced antibacterial activity by measuring amoxicillin MIC at 50 ug/ml by broth microdilution method (reference value: >16 ug/ml)
How it was run: (§5)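 Clinical resistant isolates and quality control strains (S. aureus ATCC 29213, E. coli ATCC 25922) are tested by EUCAST broth microdilution with a 10⁶ bacteria/mL inoculum, in triplicate, with or without a fixed adjuvant concentration. For MBC, the MIC dilution and at least two more concentrated dilutions are plated and CFU/mL counted.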

[19] = system: Staphylococcus aureus; test: Inhibition of histidine kinase in methicillin-resistant Staphylococcus aureus isolate C1BP13 assessed as adjuvant activity for restoration of cloxacillin induced antibacterial activity by measuring cloxacillin MIC at 50 ug/ml by broth microdilution method (reference value: >8 ug/ml); how it was run: as §5
[20] = system: Staphylococcus aureus; test: Inhibition of histidine kinase in methicillin-resistant Staphylococcus aureus isolate C1BP13 assessed as adjuvant activity for restoration of penicillin G induced antibacterial activity by measuring penicillin G MIC at 50 ug/ml by broth microdilution method (reference value: >8 ug/ml); how it was run: as §5
[21] = system: Escherichia coli; test: Inhibition of histidine kinase in amoxicillin-resistant Escherichia coli isolate G28 harboring beta-lactamase assessed as adjuvant activity for restoration of amoxicillin induced bactericidal activity by measuring amoxicillin MBC at 50 ug/ml by broth microdilution method (reference value: >16 ug/ml); how it was run: as §5
[22] = system: Escherichia coli; test: Inhibition of histidine kinase in cephalosporin-resistant/ESBL producing Escherichia coli isolate ARS 108 assessed as adjuvant activity for restoration of cefotaxime induced bactericidal activity by measuring cefotaxime MBC at 50 ug/ml by broth microdilution method (reference value: >8 ug/ml); how it was run: as §5

With `O=[N+]([O-])c1ccc(-c2ccccc2O)s1` the inhibition [1] was “Active”, the inhibition [2] was “Active” and the IC50 [3] was 123 µM. For the same compound, the IC50 [4] was 124 µM, the IC50 [5] was no less than 400 µM and the Activity [6] was “Active”. The Activity [7] was “Active”, the MIC [8] was 7 µg/mL (≈ 31.6 µM) and the MIC [9] was 7 µg/mL (≈ 31.6 µM). For the same compound, the MIC [10] was 16 µg/mL (≈ 72.3 µM), the MIC [11] was 32 µg/mL (≈ 145 µM) and the MIC [12] was 32 µg/mL (≈ 145 µM). It also gave an MBC99.99 [13] of 16 µg/mL (≈ 72.3 µM), an MBC99.99 [14] greater than 64 µg/mL and an MBC99.99 [15] greater than 64 µg/mL. For the same compound, the MBC99.99 [16] was 32 µg/mL (≈ 145 µM), the Activity [17] was “Active” and the MIC [18] was 0.03 µg/mL. The MIC [19] was less than 0.015 µg/mL, the MIC [20] was less than 0.015 µg/mL and the MBC [21] was 8 µg/mL. It also gave an MBC [22] greater than 8 µg/mL.
